How the values were obtained:
[1] = system: Liver microsome; experiment: Drug metabolism in Sprague-Dawley rat liver microsomes assessed as formation of 2-((4-((2,4-dioxothiazolidin-5-yl)methyl)phenoxy)methyl)-1-methyl-1H-benzo[d]imidazol-6-yl hydrogen sulfate at 20 uM by radio-HPLC/LC-MS/MS analysis; format: ADME
[2] = system: Liver microsome; experiment: Drug metabolism in human liver microsomes assessed as formation of 3-(4-((6-methoxy-1-methyl-1H-benzo[d]imidazol-2-yl)methoxy)phenyl)-2-(methylthio)propanamide at 20 uM after 2 hrs by radio-HPLC/LC-MS/MS analysis in presence of NADPH-generating system/SAM; format: ADME
[3] = molecular target: T1, Cytochrome P450 2C8 (Homo sapiens, UniProt P10632); experiment: Activity of human CYP2C8 expressed in microsomes isolated from baculovirus infected insect cell assessed as enzyme-mediated 2-amino-3-((1-carboxy-2-(4-((6-methoxy-1-methyl-1H-benzo[d]imidazol-2-yl)methoxy)phenyl)ethyl)disulfanyl)propanoic acid formation at 20 uM after 2 hrs by radio-HPLC/LC-MS/MS analysis; format: ADME
T1 sequence (P10632 whole entry): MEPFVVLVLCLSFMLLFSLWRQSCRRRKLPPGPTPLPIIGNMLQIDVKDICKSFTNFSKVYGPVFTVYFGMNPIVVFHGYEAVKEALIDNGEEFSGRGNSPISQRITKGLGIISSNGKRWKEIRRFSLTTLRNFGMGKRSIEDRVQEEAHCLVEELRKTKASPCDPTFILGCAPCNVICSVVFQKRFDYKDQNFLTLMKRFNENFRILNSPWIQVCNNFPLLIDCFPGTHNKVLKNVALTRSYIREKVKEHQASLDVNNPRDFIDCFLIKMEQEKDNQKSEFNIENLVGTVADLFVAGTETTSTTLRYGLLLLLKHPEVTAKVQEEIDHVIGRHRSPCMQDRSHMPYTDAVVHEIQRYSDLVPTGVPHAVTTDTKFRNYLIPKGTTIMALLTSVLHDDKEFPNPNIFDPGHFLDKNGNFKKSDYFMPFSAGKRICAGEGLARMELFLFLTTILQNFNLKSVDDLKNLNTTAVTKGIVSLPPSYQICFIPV
Outline: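 Baculovirus/insect-cell microsomes expressing single human CYPs, 1 mg/ml protein, with 50 mM potassium phosphate (pH 7.4) or 100 mM Tris-HCl (pH 7.5). NADPH-generating system: 2 mM NADP⁺, 20 mM glucose 6-phosphate, 2 units/ml G6PDH, 10 mM MgCl₂. [¹⁴C]rivoglitazone at 20 μM, 2 h at 37°C with shaking. Control used insect-cell control supersomes. Stopped with acetonitrile; supernatant concentrated under nitrogen; metabolites analysed by radio-HPLC, LC-MS and LC-MS/MS.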

[4] = molecular target: T2, Cytochrome P450 1A2 (Homo sapiens, UniProt P05177); experiment: Activity of human CYP1A2 expressed in microsomes isolated from baculovirus infected insect cell assessed as enzyme-mediated 3-(4-((6-methoxy-1-methyl-1H-benzo[d]imidazol-2-yl)methoxy)phenyl)-2-(methylthio)propanamide formation at 20 uM after 2 hrs by radio-HPLC/LC-MS/MS analysis in presence of NADPH-generating system/SAM; format: ADME
T2 sequence (P05177 whole entry): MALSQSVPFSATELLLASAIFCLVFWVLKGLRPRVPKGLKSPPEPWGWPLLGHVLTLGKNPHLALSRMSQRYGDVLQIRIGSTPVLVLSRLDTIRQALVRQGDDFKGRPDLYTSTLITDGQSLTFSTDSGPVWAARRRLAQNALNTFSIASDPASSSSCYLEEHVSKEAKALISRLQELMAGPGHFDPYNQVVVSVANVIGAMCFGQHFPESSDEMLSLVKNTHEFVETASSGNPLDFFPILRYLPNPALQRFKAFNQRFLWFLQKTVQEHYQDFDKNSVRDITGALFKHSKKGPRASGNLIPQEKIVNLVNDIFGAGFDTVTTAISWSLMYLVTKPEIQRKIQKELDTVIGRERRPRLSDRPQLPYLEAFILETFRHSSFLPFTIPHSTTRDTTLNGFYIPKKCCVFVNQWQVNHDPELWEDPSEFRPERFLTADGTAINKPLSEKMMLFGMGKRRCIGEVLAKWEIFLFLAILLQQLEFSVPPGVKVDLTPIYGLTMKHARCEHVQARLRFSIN

[5] = Drug metabolism in rat hepatocytes assessed as formation of (2S,3S,4S,5R,6R)-6-((1-carboxy-2-(4-((6-methoxy-1-methyl-1H-benzo[d]imidazol-2-yl)methoxy)phenyl)ethylthio)carbonylamino)-3,4,5-trihydroxytetrahydro-2H-pyran-2-carboxylic acid at 30 uM after 3 hrs by radio-HPLC/LC-MS/MS analysis in presence of UDPGA and UDPGA/SAM; format: ADME, cell-based, Hepatocyte
[6] = molecular target: T3, UDP-glucuronosyltransferase 1A3 (Homo sapiens, UniProt P35503); experiment: Activity of human UGT1A3 expressed in microsomes isolated from baculovirus infected insect cell assessed as enzyme-mediated 2-hydroxy-3-(4-((6-methoxy-1-methyl-1H-benzo[d]imidazol-2-yl)methoxy)phenyl)propanamide formation at 20 uM after 4 hrs by radio-HPLC/LC-MS/MS analysis in presence of NADPH-generating system and NADPH-generating system/SAM in presence of UDPGA and UDPGA/SAM; format: ADME
T3 sequence (P35503 whole entry): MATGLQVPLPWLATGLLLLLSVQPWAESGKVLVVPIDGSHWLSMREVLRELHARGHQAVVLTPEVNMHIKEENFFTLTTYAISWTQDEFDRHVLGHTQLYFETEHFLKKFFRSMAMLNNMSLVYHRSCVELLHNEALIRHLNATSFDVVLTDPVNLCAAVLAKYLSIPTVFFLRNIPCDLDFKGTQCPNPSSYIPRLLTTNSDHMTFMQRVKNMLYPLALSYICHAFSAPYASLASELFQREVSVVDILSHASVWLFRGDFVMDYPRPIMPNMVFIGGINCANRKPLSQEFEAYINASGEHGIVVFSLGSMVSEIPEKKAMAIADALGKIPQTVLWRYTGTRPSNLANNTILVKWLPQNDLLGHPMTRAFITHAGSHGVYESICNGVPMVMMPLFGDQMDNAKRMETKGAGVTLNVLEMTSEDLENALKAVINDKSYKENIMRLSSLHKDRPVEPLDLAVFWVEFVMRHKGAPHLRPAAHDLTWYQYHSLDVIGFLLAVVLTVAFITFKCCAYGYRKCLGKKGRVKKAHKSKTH

[7] = molecular target: T4, UDP-glucuronosyltransferase 1A8 (Homo sapiens, UniProt Q9HAW9); experiment: Activity of human UGT1A8 expressed in microsomes isolated from baculovirus infected insect cell assessed as enzyme-mediated (2S,3S,4S,5R,6R)-3,4,5-trihydroxy-6-(5-(4-((6-methoxy-1-methyl-1H-benzo[d]imidazol-2-yl)methoxy)benzyl)-2,4-dioxothiazolidin-3-yl)tetrahydro-2H-pyran-2-carboxylic acid formation at 20 uM after 4 hrs by radio-HPLC/LC-MS/MS analysis in presence of UDPGA; format: ADME
T4 sequence (Q9HAW9 whole entry): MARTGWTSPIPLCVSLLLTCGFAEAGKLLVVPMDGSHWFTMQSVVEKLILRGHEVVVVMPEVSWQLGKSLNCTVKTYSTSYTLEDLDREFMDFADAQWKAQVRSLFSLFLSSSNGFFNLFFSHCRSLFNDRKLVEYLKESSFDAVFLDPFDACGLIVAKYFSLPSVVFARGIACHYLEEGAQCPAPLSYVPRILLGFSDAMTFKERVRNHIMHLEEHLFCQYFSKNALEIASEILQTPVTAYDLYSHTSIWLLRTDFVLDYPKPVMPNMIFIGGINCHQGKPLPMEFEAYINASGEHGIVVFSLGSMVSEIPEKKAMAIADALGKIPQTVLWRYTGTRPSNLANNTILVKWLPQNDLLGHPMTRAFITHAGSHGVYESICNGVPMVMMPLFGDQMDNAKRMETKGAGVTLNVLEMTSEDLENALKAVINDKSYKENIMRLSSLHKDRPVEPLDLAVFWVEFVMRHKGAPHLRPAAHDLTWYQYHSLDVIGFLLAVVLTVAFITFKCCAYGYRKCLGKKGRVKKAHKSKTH

Measured: Drug metabolism

COc1ccc2nc(COc3ccc(C[14CH]4SC(=O)NC4=O)cc3)n(C)c2c1.Cl (racemic)
metabolite_not_detected: [1] | [3] | [4] | [6] | [7]
metabolite_detected: [2] | [5]

Source: ChEMBL document CHEMBL3526048, “In vitro metabolism of rivoglitazone, a novel peroxisome proliferator-activated receptor γ agonist, in rat, monkey, and human liver microsomes and freshly isolated hepatocytes” (Drug Metab Dispos, 2011)
